bIAP act: bovine intestinal alkaline phosphatase activators, primary screen, biochemical, bovine IAP, CDP-star luminescence | purified bovine IAP, 30 min; stronger effect = higher value; fold of DMSO-control signal, blank-subtracted | 0.17% of 200,000 active | activation factor at 20 µM;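 active = activation factor of 2 or more at 20 µM, a signal rise over negative controls twice the positive control's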
hIAP inh: human IAP inhibitors, primary screen, biochemical, luminescence, uHTS; Intestinal-type alkaline phosphatase (Homo sapiens), P09923; purified IAP, CDP-Star luminescence, 30 min; inhibition, % at 10 µM; 0.12% of 330,000 active;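 active = inhibition reaching a set limit with compound at 10 µM in the primary screen, cut at about 35% in these data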;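 note: plate controls were DMSO wells with enzyme for no effect and no-enzyme buffer wells for full effect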
Target sequence (P09923 whole entry, looked up): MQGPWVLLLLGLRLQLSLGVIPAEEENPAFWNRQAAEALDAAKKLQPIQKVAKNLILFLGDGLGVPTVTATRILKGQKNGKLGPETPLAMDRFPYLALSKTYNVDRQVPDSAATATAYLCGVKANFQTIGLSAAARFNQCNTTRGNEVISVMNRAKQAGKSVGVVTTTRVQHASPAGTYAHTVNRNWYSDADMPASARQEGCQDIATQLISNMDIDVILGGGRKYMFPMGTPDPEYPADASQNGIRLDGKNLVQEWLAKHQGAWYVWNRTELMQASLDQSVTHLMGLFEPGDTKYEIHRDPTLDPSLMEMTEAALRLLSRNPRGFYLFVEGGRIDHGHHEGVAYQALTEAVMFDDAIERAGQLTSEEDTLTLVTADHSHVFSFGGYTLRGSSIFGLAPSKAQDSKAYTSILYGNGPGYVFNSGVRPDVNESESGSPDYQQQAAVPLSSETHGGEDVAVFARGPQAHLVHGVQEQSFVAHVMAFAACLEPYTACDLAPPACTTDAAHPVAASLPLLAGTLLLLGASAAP
hIAP act: human IAP activators, primary screen, biochemical, luminescence, uHTS; Intestinal-type alkaline phosphatase (Homo sapiens), P09923; purified human IAP, CDP-Star luminescence, 30 min; stronger effect = higher value; 1 = vehicle-only enzyme, 0 = enzyme-free background; activation factor at 10 µM; 0.16% of 330,000 active;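 active = activation factor of the enzyme at least 2-fold when tested at 20 µM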
mIAP block: inhibitors of mouse IAP, primary screen, biochemical, luminescence, uHTS; purified mouse IAP, CDP-Star luminescence, 30 min; inhibition, % at 10 µM; 0.2% of 330,000 active; AID 2806, 2010;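 active = inhibition of at least 40% at 10 µM in the primary screen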;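 note: plate controls were DMSO with enzyme for no effect and no enzyme wells for full effect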
mIAP act: activators of mouse IAP, primary screen, biochemical, luminescence, uHTS; intestinal alkaline phosphatase [Mus musculus]; muIAP, CDP-Star luminescence, 30 min; stronger effect = higher value; 1 = vehicle-only enzyme signal, 0 = enzyme-free wells; activation factor at 10 µM; 0.24% of 330,000 active; AID 2805, 2010;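 active = activation factor of at least 2 at 20 µM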
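Assay system: mouse IAP enzyme / Compound: DMSO-dissolved test compounds / Timing: 30 min, room temperature / Measured by: luminescence from enzymatic CDP-Star hydrolysis / Control set: DMSO-only wells, enzyme-free buffer wells as negative control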
bIAP inhibitor: bovine intestinal alkaline phosphatase inhibitors, primary screen, selectivity assay for TNAP inhibitor project, biochemical, bovine IAP, CDP-star luminescence. purified bovine IAP, 30 min. alkaline phosphatase, intestinal [Bos taurus]. inhibition, % at 20 µM. AID 1019, 2008. 190,000 tested, under 10 active;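 active = over 50% inhibition of intestinal alkaline phosphatase at 20 µM in the single-dose screen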
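test system = bovine IAP enzyme | medium = DEA buffer 100 mM, pH 9.8, with MgCl2 1.0 mM, ZnCl2 0.02 mM | detection = luminescence | dosing = single compound dose of 20 µM, 2% DMSO final | incubation = 30 min reaction at room temperature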
mIAP inh conf: inhibitors of mouse IAP, confirmation, biochemical, luminescence, single concentration. purified mouse IAP, CDP-Star luminescence, 30 min. AID 434971, 2010. 4.7% of 11,000 active. inhibition, % at 10 µM. shares compounds with mIAP block;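 active = inhibition of at least 40% at 10 µM in either of the two replicates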;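 note: plate controls were DMSO wells with enzyme for no effect and buffer wells lacking enzyme for full effect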
Starred values were filed as active, the others as inactive; i = inactive; x = not tested or not shown. Shown are actives, neighbours in structure and some others; about 0.79% of the full set was active somewhere.

SMILES | bIAP act | hIAP inh | hIAP act | mIAP block | mIAP act | bIAP inhibitor | mIAP inh conf
O=C(O)C1Nc2c(O)cc(Cl)c([N+](=O)[O-])c2C2C=CCC12 (stereo unspecified) | 0.8 | -9.6 | 1.1 | 75.2* | 0.248 | 16.9 | 79.3*
Nc1cccc2cnccc12 | 1 | -12.6 | 1.13 | 4.3 | 0.957 | -0.1 | x
CSCC(C)N1CCC(n2nccc2NC(=O)c2ccccc2C)CC1 (stereo unspecified) | x | -34.1 | 1.34 | -2.2 | 1.02 | x | x
O=S(=O)(c1ccc(NC(=S)N/N=C/c2ccc(O)c(O)c2)cc1)N1CCOCC1 | x | 34.5 | 0.655 | 70.5* | 0.295 | x | 75.5*
O=C(Cc1nnc(NC(=O)c2ccccc2)s1)N/N=C\c1ccc(O)c(O)c1 | x | -5.9 | 1.06 | 72.6* | 0.274 | x | 78.9*
Cc1nc2c3ccccc3nc(NNC(=O)CCC(=O)NC3CCCC3)n2n1 | 1.5 | 6.4 | 0.936 | 22.9 | 0.771 | -50.6 | x
c1coc(-c2nc(-c3ccco3)c(-c3ccco3)nc2-c2ccco2)c1 | 0.9 | 0.9 | 0.991 | 71.2* | 0.288 | 5.9 | 84.2*
O=C(N/N=C/c1ccc(OC(=O)c2ccccc2Cl)cc1)c1ccccn1 | x | -20.1 | 1.2 | -1.7 | 1.02 | x | x
O=C(N/N=C/c1ccc(F)cc1)c1cccc(NC(=O)c2ccc(F)cc2)c1 | x | -4.8 | 1.05 | -9.6 | 1.1 | x | x
O=C1NC(=O)/C(=C/C(=O)N2CCOCC2)S1 | 1 | 11.0 | 0.89 | 2.1 | 0.979 | 2.1 | x
O=C(NCCO)/C(=C\c1cccc([N+](=O)[O-])c1)NC(=O)c1ccco1 | 0.8 | -1.6 | 1.02 | 8.3 | 0.917 | 16.2 | x
CN(C)c1ccc(S(=O)(=O)NCC(=O)NCc2ccccc2)cc1[N+](=O)[O-] | x | 11.0 | 0.89 | 3.0 | 0.97 | x | x
N#C/C(=C\c1ccc(O)c(O)c1)C(=O)Nc1cccc2ncccc12 | x | 32.5 | 0.675 | 66.3* | 0.337 | x | 76.0*
N#C/C(=C\c1coc2ccc(O)cc2c1=O)C(=O)Nc1nc2ccccc2s1 | x | 1.7 | 0.983 | 60.4* | 0.396 | x | 63.6*
O=C(Nc1ccc(Cl)c(C(F)(F)F)c1)NC1CC2CCCC(C1)N2Cc1ccccc1 (stereo unspecified) | 2.3* | -92.0 | 1.92 | i | 8.9* | -130.3 | i
CC(O)c1cccc(NC(=O)Nc2cccc(NC(=O)Nc3cccc(C(C)O)c3)c2)c1 (stereo unspecified) | x | -19.1 | 1.19 | -152.1 | 2.52* | x | -88.9
Cc1onc(-c2ccccc2)c1C(=O)Nc1ccc(OC(C)C)cc1 | 0.8 | -12.1 | 1.12 | -2.2 | 1.02 | 15.7 | x
COCCNC(=S)Nc1ccc2[nH]c(=O)[nH]c2c1 | 0.9 | -3.0 | 1.03 | 1.8 | 0.982 | 8.0 | x
COc1ccc(NC(=O)NCCCCc2ccccc2)cc1OC | x | -35.1 | 1.35 | -42.0 | 1.42 | x | x
O=C(N/N=C/c1ccc(OC(=O)c2ccccc2Cl)cc1)c1cc(O)cc(O)c1 | x | -3.7 | 1.04 | 47.0* | 0.53 | x | 60.8*
CCN(C1=NS(=O)(=O)c2ccccc21)N(CC)S(=O)(=O)c1ccc(C)cc1 | 0.9 | -3.9 | 1.04 | 21.1 | 0.789 | 9.2 | x
O=C1CC(c2ccccc2)n2nc(NC(=O)c3ccccc3)nc2N1 (stereo unspecified) | 0.9 | 3.6 | 0.964 | 3.0 | 0.97 | 6.4 | x
COc1ccc(/C=C2/C(=O)N(c3ccccc3)N=C2C)cc1OC | x | -24.7 | 1.25 | 5.0 | 0.95 | x | x
NS(=O)(=O)c1ccc(N=Nc2c[nH]c(=O)c(O)c2)cc1 | x | -11.7 | 1.12 | 68.4* | 0.316 | x | 81.1*
COc1ccccc1CC(NC(C)=O)C(=O)NC1CCN(C(=O)c2ccc(C)cc2)CC1 (stereo unspecified) | x | -12.2 | 1.12 | 1.9 | 0.981 | x | x
SMILES | bIAP act | hIAP inh | hIAP act | mIAP block | mIAP act | bIAP inhibitor | mIAP inh conf
O=C1C=C(O)c2c(O)cc(O)c(O)c2C1=O | x | 17.1 | 0.829 | 69.0* | 0.31 | x | 55.4*
O=C(Nc1ccc(Cl)cc1)NC1CCCCC1Cc1ccco1 (stereo unspecified) | 1.6 | -20.5 | 1.21 | i | 7.83* | -55.9 | -110.8
N#Cc1ccc(CN2CCN(C(=O)c3ccc(S(=O)(=O)NCc4ccco4)cc3)CC2)cc1 | x | -7.9 | 1.08 | 5.7 | 0.943 | x | x
CCN(CC)S(=O)(=O)c1ccc(NC(=O)Nc2cccc(C(F)(F)F)c2)cc1 | 0.8 | 25.9 | 0.741 | -180.8 | 2.81* | 16.5 | -102.6
Cc1noc(C)c1CSCC(=O)Nc1cccc(C(F)(F)F)c1 | x | 0.2 | 0.998 | -10.7 | 1.11 | x | x
COC(=O)[C@H](CCSC)NC(=O)Cn1cnc2c(OCc3ccccc3)ncnc21 | x | 1.5 | 0.985 | -9.1 | 1.09 | x | x
O=C(Nc1ccc(C(=O)N2CCCCC2)cc1)Nc1cccc(Cl)c1 | x | -48.6 | 1.49 | -170.9 | 2.71* | x | -139.3
O=C1c2ccccc2C(=O)c2c(O)c(O)cc(O)c21 | x | 19.2 | 0.808 | 21.5 | 0.785 | x | x
C=CCOc1ccccc1CN1CCN(CCc2ccccc2)C(CCO)C1 (stereo unspecified) | x | -0.8 | 1.01 | -0.3 | 1 | x | x
COc1ccc(NC(=O)NC23CC4(C)CC(C)(CC(C)(C4)C2)C3)cc1 | 1 | -30.1 | 1.3 | -207.4 | 3.07* | 0.4 | -108.0
CSc1cccc(NC(=O)Nc2ccccc2)c1 | 0.7 | -6.5 | 1.06 | -177.2 | 2.77* | 26.4 | -110.3
NC1=NC(c2ccc(Br)cc2)n2c(nc3ccccc32)N1 (stereo unspecified) | 1.9 | 2.7 | 0.973 | -7.3 | 1.07 | -94.3 | x
O=C(NCc1ccc2c(c1)CCO2)Nc1cccc(C(F)(F)F)c1 | x | 9.1 | 0.909 | -277.8 | 3.78* | x | -143.5
COc1cccc(NC(=O)NCCCCc2ccccc2)c1 | x | -9.6 | 1.1 | -127.1 | 2.27* | x | -116.1
O=C1C2CSCN2C(=O)CN1CCCN1CCN(C(c2ccccc2)c2ccccc2)CC1 (stereo unspecified) | 1.4 | -19.8 | 1.2 | 9.9 | 0.901 | -37.1 | x
O=C(/C=C/c1ccc(O)c(O)c1)OCCc1ccccc1 | x | 28.9 | 0.711 | 14.7 | 0.853 | x | x
Cc1csc(NC(=O)CSc2sc3c(O)cc(=O)[nH]c3c2C#N)n1 | x | 16.2 | 0.838 | 46.9* | 0.531 | x | 68.4*
O=C(Nc1cccc(Cl)c1)Nc1cccc(Cl)c1 | 1.2 | -8.8 | 1.09 | -162.7 | 2.63* | -16.0 | -220.9
O=C(NC[C@@H]1CC[C@@H](Cc2ccc(-c3ccccc3)cc2)O1)Nc1ccc(Br)cc1 | x | x | x | -324.9 | 4.25* | x | -309.5
